The target in experiment [1] is Histamine H3 receptor (Cavia porcellus, UniProt Q9JI35). Description: Binding affinity against Histamine H3 receptor. In outline:
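H3 receptor binding Ki values are the mean of two independent experiments, with errors given as the range from the mean.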

The target in experiment [2] is Histamine H1 receptor (Cavia porcellus) (UniProt P31389). As to conditions: Ileum, 10 uM.
For experiment [3], the target named is Histamine H3 receptor (Cavia porcellus) (UniProt Q9JI35). As to conditions: Ileum.
For experiment [4], the system named is Cavia porcellus. Nature of the experiment: Effective dose was tested in vivo for 50% inhibition by an H1 histamine-mediated bronchospasm after iv administration in guinea pig. In kind it is functional. The conditions noted are these: Bronchiole. In outline: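 Given intravenously and measured in an H1 histamine-mediated bronchospasm model. Value is expressed as ED50 in mg/kg.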

Experiment [5] relates to Cavia porcellus. Description: Effective dose was tested in vivo for 50% inhibition by an electrically induced CNS hypertension model after iv administration. The format is functional. The essentials:
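H3 agonist activity was measured in a CNS hypertension model with intravenous dosing. Values are ED50 in mg/kg, or % of the activity of the reference H3 agonist at 0.3 mg/kg.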

The target in experiment [6] is Histamine H1 receptor (Cavia porcellus, UniProt P31389). Description: Binding affinity against H1 receptor.
The target in experiment [7] is Histamine H1 receptor (Cavia porcellus) (UniProt P31389). As to conditions: Ileum.
In experiment [8] the target is Histamine H3 receptor (Cavia porcellus) (UniProt Q9JI35). The conditions noted are these: Ileum, 1 uM.
For experiment [9], the system named is Cavia porcellus. Description: Effective dose was tested in vivo for 50% inhibition by an H1 histamine-mediated bronchospasm in guinea pig. The format is functional. As to conditions: Bronchiole.

The source of these data is ChEMBL document CHEMBL1128351, “A novel pyrrolidine analog of histamine as a potent, highly selective histamine H3 receptor agonist” (J Med Chem, 1995).

For orientation: Ki means a measure of affinity in units of concentration, obtained from inhibition or displacement. For orientation: ED50 means the midpoint of the dose-response relation. A high value points to a need for a large dose.

Active and inactive are the calls of the source. No cut-off for these calls is given here. Where only a bound is given, the exact number is not on record here.

Chain of Histamine H3 receptor (Cavia porcellus) (Q9JI35 whole entry): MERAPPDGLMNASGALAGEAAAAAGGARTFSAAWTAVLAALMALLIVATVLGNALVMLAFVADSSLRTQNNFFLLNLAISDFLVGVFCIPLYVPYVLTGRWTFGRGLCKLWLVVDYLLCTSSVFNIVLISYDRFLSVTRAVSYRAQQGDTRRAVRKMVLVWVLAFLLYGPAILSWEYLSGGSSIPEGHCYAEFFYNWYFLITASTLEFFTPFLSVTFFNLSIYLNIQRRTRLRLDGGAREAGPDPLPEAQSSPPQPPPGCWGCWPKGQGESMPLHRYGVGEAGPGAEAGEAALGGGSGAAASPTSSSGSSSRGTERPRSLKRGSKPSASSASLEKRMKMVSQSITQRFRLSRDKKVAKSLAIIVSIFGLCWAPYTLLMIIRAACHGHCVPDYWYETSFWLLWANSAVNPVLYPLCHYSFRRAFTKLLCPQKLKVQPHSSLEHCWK
Chain of Histamine H3 receptor (Q9JI35 whole entry): as above
Chain of Histamine H1 receptor (P31389 whole entry): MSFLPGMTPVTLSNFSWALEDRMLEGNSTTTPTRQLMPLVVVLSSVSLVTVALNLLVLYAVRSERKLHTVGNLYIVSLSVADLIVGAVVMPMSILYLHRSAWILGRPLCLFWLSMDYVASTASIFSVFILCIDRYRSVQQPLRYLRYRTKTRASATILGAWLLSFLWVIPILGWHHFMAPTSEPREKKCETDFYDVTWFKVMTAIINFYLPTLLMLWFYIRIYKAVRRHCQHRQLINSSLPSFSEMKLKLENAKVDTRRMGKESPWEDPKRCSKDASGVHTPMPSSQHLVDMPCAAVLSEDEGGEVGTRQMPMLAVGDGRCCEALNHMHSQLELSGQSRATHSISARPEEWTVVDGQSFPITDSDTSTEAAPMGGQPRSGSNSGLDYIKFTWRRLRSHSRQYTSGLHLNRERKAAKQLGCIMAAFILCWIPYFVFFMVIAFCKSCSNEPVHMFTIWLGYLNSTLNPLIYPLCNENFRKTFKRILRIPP
Chain of Histamine H1 receptor (Cavia porcellus) (P31389 whole entry): as above

`C[C@@]1(N)CCCC[C@@H]1c1cnc[nH]1` (racemic): in experiment [1], the Ki was greater than 2000 nM.
`C[C@H](c1c[nH]cn1)[C@@H](C)N` (racemic) showed a Ki in [1] of 0.8 nM.
Take `C[C@H]1NCC[C@@H]1c1c[nH]cn1` [listing 1 of 2 here]: the pD2 entry in experiment [2] was “inactive”. For the same compound, the pD2 in experiment [3] turned out to be 7.1.
In turn, `N[C@H]1CCC[C@@H]1c1cnc[nH]1` (racemic) came in with a Ki in experiment [1] of 740 nM.
`C[C@@H](N)[C@@H](C)c1c[nH]cn1` (racemic) yielded a Ki in experiment [1] of 11 nM.
The same measure, in the same setting: to `C[C@]1(N)CCCC[C@@H]1c1c[nH]cn1` (racemic) belongs greater than 2000 nM.
For `C[C@@H](N)Cc1c[nH]cn1`, the values for the pD2 in experiment [3] and in [7] were 8.2 and 5.4, respectively. The Ki in [1] is 1.5 nM; in experiment [6] it was greater than 10000 nM. The ED50 is 1.7 mg/kg in [4] and 0.1 mg/kg in [5].
`C[C@@H]1NCC[C@H]1c1c[nH]cn1`: the Ki in experiment [1] is 33 nM; in [6], greater than 10000 nM. In experiment [8], the pD2 entry is “inactive”.
As to `C[C@H]1NCC[C@@H]1c1c[nH]cn1` [listing 2 of 2 here], the values for the Ki in experiment [1] and in [6] were 2.8 nM and greater than 10000 nM, respectively. The ED50 in experiment [5] was 0.18 mg/kg; in [9], greater than 100 mg/kg.
On to `C[C@H]1NCC[C@@H]1c1c[nH]cn1` (racemic), for which the affinity in experiment [1] corresponds to a Ki of 8.7 nM.
